Measurements: ChEMBL document CHEMBL3813688, “Synthesis, antitumor activity and mechanism of action of novel 1,3-thiazole derivatives containing hydrazide-hydrazone and carboxamide moiety” (Bioorg Med Chem Lett, 2016)
In brackets after ≈: the same amount, converted by molar mass.

Key:
Format in all cases: functional, cell-based
[1] = test system: HepG2; test: Cytotoxicity against human HepG2 cells assessed as cell growth inhibition after 72 hrs by MTT assay; settings: HepG2, 72 h
Method in brief: (§1)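 MTT growth assay in human cancer lines (MCF-7, HepG2, BGC-823, HeLa, A549), 72 h after treatment; 5-fluorouracil as reference. IC50 (μg/mL) taken as concentration giving 50% growth inhibition versus untreated control.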

[2] = test system: MCF7; test: Cytotoxicity against human MCF7 cells assessed as cell growth inhibition after 72 hrs by MTT assay; settings: MCF7, 72 h; method in brief: as §1
[3] = test system: A549; test: Cytotoxicity against human A549 cells assessed as cell growth inhibition after 72 hrs by MTT assay; settings: A549, 72 h; method in brief: as §1
[4] = test system: HeLa; test: Cytotoxicity against human HeLa cells assessed as cell growth inhibition after 72 hrs by MTT assay; method in brief: as §1
[5] = Cytotoxicity against human BCG823 cells assessed as cell growth inhibition after 72 hrs by MTT assay; settings: BCG823, 72 h; method in brief: as §1

SMILES	IC50 [1] [µg/mL]	IC50 [2] [µg/mL]	IC50 [3] [µg/mL]	IC50 [4] [µg/mL]	IC50 [5] [µg/mL]
CN(C(=O)NC(=O)c1ccc(Cl)cc1Cl)c1nc(C(F)(F)F)c(C(=O)N/N=C/c2ccccc2C(F)(F)F)s1	10.7 (≈ 17.4 µM)	9.12 (≈ 14.9 µM)	15.3 (≈ 25 µM)	9 (≈ 14.7 µM)	5.73 (≈ 9.36 µM)
CN(C(=O)NC(=O)c1ccccc1F)c1nc(C(F)(F)F)c(C(=O)N/N=C/c2ccc(C(F)(F)F)cc2)s1	4.56 (≈ 8.12 µM)	4.98 (≈ 8.87 µM)	5.68 (≈ 10.1 µM)	3.97 (≈ 7.07 µM)	3.87 (≈ 6.89 µM)
CN(C(=O)NC(=O)c1c(F)cccc1F)c1nc(C(F)(F)F)c(C(=O)N/N=C/c2cc(C(F)(F)F)cc(C(F)(F)F)c2)s1	6.28 (≈ 9.7 µM)	6.85 (≈ 10.6 µM)	17.3 (≈ 26.7 µM)	5.62 (≈ 8.68 µM)	5.28 (≈ 8.16 µM)
COc1ccc(/C=N/NC(=O)c2sc(N(C)C(=O)NC(=O)c3c(F)cccc3F)nc2C)cc1	22.7 (≈ 46.5 µM)				
CN(C(=O)NC(=O)c1cccc(C(F)(F)F)c1)c1nc(C(F)(F)F)c(C(=O)N/N=C/c2ccccc2C(F)(F)F)s1	10.4 (≈ 17 µM)	7.69 (≈ 12.6 µM)	12.1 (≈ 19.8 µM)	7.37 (≈ 12.1 µM)	7.29 (≈ 11.9 µM)
Cc1nc(N(C)C(=O)NC(=O)c2c(F)cccc2F)sc1C(=O)N/N=C/c1ccccc1	54.3 (≈ 119 µM)				
CN(C(=O)NC(=O)c1ccc(Cl)cc1Cl)c1nc(C(F)(F)F)c(C(=O)N/N=C/c2cccc(C(F)(F)F)c2)s1	11.2 (≈ 18.3 µM)	10.7 (≈ 17.5 µM)	10.5 (≈ 17.2 µM)	9.6 (≈ 15.7 µM)	6.11 (≈ 9.98 µM)
Cc1nc(N(C)C(=O)NC(=O)c2c(F)cccc2F)sc1C(=O)N/N=C/c1ccc(F)cc1	> 100				
CN(C(=O)NC(=O)c1ccccc1[N+](=O)[O-])c1nc(C(F)(F)F)c(C(=O)N/N=C/c2ccc([N+](=O)[O-])cc2)s1	25.2 (≈ 44.6 µM)	21.2 (≈ 37.5 µM)	17.6 (≈ 31.2 µM)	18.4 (≈ 32.6 µM)	15.7 (≈ 27.7 µM)
CN(C(=O)NC(=O)c1ccc([N+](=O)[O-])cc1)c1nc(C(F)(F)F)c(C(=O)N/N=C/c2cccc(C(F)(F)F)c2)s1	4.73 (≈ 8.04 µM)	4.39 (≈ 7.46 µM)	5.42 (≈ 9.21 µM)	4.12 (≈ 7 µM)	1.67 (≈ 2.84 µM)
Cc1nc(N(C)C(=O)NC(=O)c2c(F)cccc2F)sc1C(=O)N/N=C/c1ccc(Cl)cc1	> 100				
CN(C(=O)NC(=O)c1ccccc1F)c1nc(C(F)(F)F)c(C(=O)N/N=C/c2ccccc2C(F)(F)F)s1	5.39 (≈ 9.6 µM)	12.2 (≈ 21.8 µM)	6.32 (≈ 11.3 µM)	10.1 (≈ 18 µM)	4.67 (≈ 8.32 µM)
CN(C(=O)NC(=O)c1c(F)cccc1F)c1nc(C(F)(F)F)c(C(=O)N/N=C/c2ccc(C(F)(F)F)cc2)s1	49.6 (≈ 85.6 µM)	35.3 (≈ 61 µM)	40.1 (≈ 69.2 µM)	30.6 (≈ 52.8 µM)	34.9 (≈ 60.2 µM)
CN(C(=O)NC(=O)c1ccc(F)c(F)c1)c1nc(C(F)(F)F)c(C(=O)N/N=C/c2ccc([N+](=O)[O-])cc2)s1	6.23 (≈ 11.2 µM)	4.81 (≈ 8.64 µM)	5.78 (≈ 10.4 µM)	5.08 (≈ 9.13 µM)	2.99 (≈ 5.37 µM)
Cc1nc(N(C)C(=O)NC(=O)c2c(F)cccc2F)sc1C(=O)N/N=C/c1cc(C(F)(F)F)cc(C(F)(F)F)c1	11.4 (≈ 19.1 µM)	11.6 (≈ 19.6 µM)	13 (≈ 21.9 µM)	12.2 (≈ 20.6 µM)	14.1 (≈ 23.7 µM)
CN(C(=O)NC(=O)c1c(Cl)cccc1Cl)c1nc(C(F)(F)F)c(C(=O)N/N=C/c2ccccc2C(F)(F)F)s1	8.95 (≈ 14.6 µM)	6.24 (≈ 10.2 µM)	12 (≈ 19.6 µM)	5.23 (≈ 8.54 µM)	4.12 (≈ 6.73 µM)
CN(C(=O)NC(=O)c1cccc(C(F)(F)F)c1)c1nc(C(F)(F)F)c(C(=O)N/N=C/c2cccc(C(F)(F)F)c2)s1	5.79 (≈ 9.47 µM)	3.7 (≈ 6.05 µM)	8.16 (≈ 13.3 µM)	4.81 (≈ 7.87 µM)	4.6 (≈ 7.52 µM)
CN(C(=O)NC(=O)c1cccc(C(F)(F)F)c1)c1nc(C(F)(F)F)c(C(=O)N/N=C/c2cc(C(F)(F)F)cc(C(F)(F)F)c2)s1	5.38 (≈ 7.92 µM)	6.08 (≈ 8.95 µM)	8.2 (≈ 12.1 µM)	5.34 (≈ 7.86 µM)	5.23 (≈ 7.7 µM)

SMILES	IC50 [1] [µg/mL]	IC50 [2] [µg/mL]	IC50 [3] [µg/mL]	IC50 [4] [µg/mL]	IC50 [5] [µg/mL]
CN(C(=O)NC(=O)c1ccccc1F)c1nc(C(F)(F)F)c(C(=O)N/N=C/c2cc(C(F)(F)F)cc(C(F)(F)F)c2)s1	4.47 (≈ 7.1 µM)	6.16 (≈ 9.79 µM)	5.43 (≈ 8.63 µM)	4.98 (≈ 7.91 µM)	4.23 (≈ 6.72 µM)
COc1cc(/C=N/NC(=O)c2sc(N(C)C(=O)NC(=O)c3c(F)cccc3F)nc2C)cc(OC)c1OC	> 100				
CN(C(=O)NC(=O)c1ccc(Cl)cc1Cl)c1nc(C(F)(F)F)c(C(=O)N/N=C/c2ccc([N+](=O)[O-])cc2)s1	6.85 (≈ 11.6 µM)	6.74 (≈ 11.4 µM)	6.44 (≈ 10.9 µM)	5.12 (≈ 8.69 µM)	2.13 (≈ 3.61 µM)
CN(C(=O)NC(=O)c1ccccc1)c1nc(C(F)(F)F)c(C(=O)N/N=C/c2cccc([N+](=O)[O-])c2)s1	14.3 (≈ 27.5 µM)	15.4 (≈ 29.6 µM)	20.7 (≈ 39.7 µM)	11.2 (≈ 21.6 µM)	13.6 (≈ 26.1 µM)
Cc1nc(N(C)C(=O)NC(=O)c2c(F)cccc2F)sc1C(=O)N/N=C/c1cccc(C(F)(F)F)c1	31.6 (≈ 60.1 µM)	28.1 (≈ 53.6 µM)	30.3 (≈ 57.7 µM)	26.8 (≈ 51 µM)	32.6 (≈ 62.1 µM)
Cc1nc(N(C)C(=O)NC(=O)c2c(F)cccc2F)sc1C(=O)N/N=C/c1ccccc1Cl	> 100				
Cc1nc(N(C)C(=O)NC(=O)c2c(F)cccc2F)sc1C(=O)N/N=C/c1ccc(C(F)(F)F)cc1	> 100	30.6 (≈ 58.2 µM)	60.4 (≈ 115 µM)	40.5 (≈ 77.2 µM)	65.5 (≈ 125 µM)
CN(C(=O)NC(=O)c1c(F)cccc1F)c1nc(C(F)(F)F)c(C(=O)N/N=C/c2ccccc2C(F)(F)F)s1	26.1 (≈ 45 µM)	20.4 (≈ 35.3 µM)	17.9 (≈ 30.9 µM)	19.6 (≈ 33.8 µM)	16.9 (≈ 29.3 µM)
Cc1nc(N(C)C(=O)NC(=O)c2c(F)cccc2F)sc1C(=O)N/N=C/c1ccccc1F	> 100				
CN(C(=O)NC(=O)c1ccccc1F)c1nc(C(F)(F)F)c(C(=O)N/N=C/c2cccc(C(F)(F)F)c2)s1	20.3 (≈ 36.2 µM)	20.5 (≈ 36.6 µM)	19.4 (≈ 34.6 µM)	19.1 (≈ 34.1 µM)	16.3 (≈ 29.1 µM)
CN(C(=O)NC(=O)c1cccc([N+](=O)[O-])c1)c1nc(C(F)(F)F)c(C(=O)N/N=C/c2ccccc2C(F)(F)F)s1	4.8 (≈ 8.16 µM)	4.73 (≈ 8.04 µM)	5.45 (≈ 9.26 µM)	4.15 (≈ 7.05 µM)	3.97 (≈ 6.75 µM)
CN(C(=O)NC(=O)c1ccc([N+](=O)[O-])cc1)c1nc(C(F)(F)F)c(C(=O)N/N=C/c2ccc([N+](=O)[O-])cc2)s1	12.3 (≈ 21.8 µM)	9.24 (≈ 16.3 µM)	8.98 (≈ 15.9 µM)	8.42 (≈ 14.9 µM)	7.45 (≈ 13.2 µM)
CN(C(=O)NC(=O)c1cccc(C(F)(F)F)c1)c1nc(C(F)(F)F)c(C(=O)N/N=C/c2ccc(C(F)(F)F)cc2)s1	7.71 (≈ 12.6 µM)	6.5 (≈ 10.6 µM)	6.2 (≈ 10.1 µM)	7.35 (≈ 12 µM)	4.22 (≈ 6.9 µM)
CN(C(=O)NC(=O)c1ccc(Cl)cc1Cl)c1nc(C(F)(F)F)c(C(=O)N/N=C/c2ccc(C(F)(F)F)cc2)s1	12.4 (≈ 20.3 µM)	8.42 (≈ 13.8 µM)	9.4 (≈ 15.4 µM)	7.99 (≈ 13 µM)	3.08 (≈ 5.03 µM)
CN(C(=O)NC(=O)c1ccc(F)c(F)c1)c1nc(C(F)(F)F)c(C(=O)N/N=C/c2ccccc2C(F)(F)F)s1	10.4 (≈ 17.9 µM)	8.21 (≈ 14.2 µM)	6.96 (≈ 12 µM)	9.24 (≈ 15.9 µM)	3.66 (≈ 6.32 µM)
CN(C(=O)NC(=O)c1ccc(C(F)(F)F)cc1)c1nc(C(F)(F)F)c(C(=O)N/N=C/c2cc(C(F)(F)F)cc(C(F)(F)F)c2)s1	8.35 (≈ 12.3 µM)	7.37 (≈ 10.8 µM)	5.9 (≈ 8.68 µM)	5.78 (≈ 8.51 µM)	1.77 (≈ 2.61 µM)
Cc1nc(N(C)C(=O)NC(=O)c2c(F)cccc2F)sc1C(=O)N/N=C/c1ccc(Cl)cc1Cl	70 (≈ 133 µM)				
Cc1nc(N(C)C(=O)NC(=O)c2ccc(Cl)cc2Cl)sc1C(=O)N/N=C/c1ccc(C(F)(F)F)cc1	> 100	24.5 (≈ 43.9 µM)	30.2 (≈ 54.1 µM)	20.3 (≈ 36.4 µM)	38 (≈ 68 µM)
